KCNK3 inh: human KCNK3 channel inhibitors, primary screen, CHO cells, FluxOR thallium flux, B-score; Potassium channel subfamily K member 3 (Homo sapiens), O14649; hit rate 0.84% among 340,000; B-score at 10 µM; FluxOR fluorescence; active compounds read low;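 active = B-score under library mean minus 4 SD, starting fluorescence ratio at most library mean plus 5 SD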;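 also: more negative B-score means stronger inhibition of thallium flux through KCNK3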
KCNQ1 inh: inhibitors of human KCNQ1 channel, primary screen, cell-based, thallium flux, high-throughput; Potassium voltage-gated channel subfamily KQT member 1 (Homo sapiens), P51787; CHO-K1 KCNQ1, FluxOR thallium flux fluorescence; active compounds read high; B-score at 10 µM; hit rate 1.3% among 310,000;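 active = compounds whose thallium flux B-score, printed positive for inhibition, exceeds three library SD while starting fluorescence stays within three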;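 also: channel opened by potassium depolarization with thallium stimulus after 20 min compound exposure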
KCNK9 block: KCNK9 potassium channel inhibitors, primary screen, HEK293 cells, thallium flux; FluxOR thallium flux fluorescence; active compounds read low; B-score at 10 µM; Potassium channel subfamily K member 9 (Homo sapiens), Q9NPC2; AID 488922, 2010; hit rate 1.2% among 310,000;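 active = ratio B-score over 3 SD below the library mean, with starting fluorescence within 5 SD of its mean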;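 also: negative B-score means less thallium flux so channel inhibition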
hERG rescue: hERG rescue from dofetilide block, primary screen, cell-based, CHO-hERG, FluxOR thallium flux, dofetilide IC70 | hit rate 0.51% among 310,000 | activation (rescue from dofetilide block), less the hit threshold, % at 10 µM | Voltage-gated inwardly rectifying potassium channel KCNH2 (Homo sapiens), Q12809 | AID 1511, 2009 | dofetilide IC70 present;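 active = activation above the mean of controls blocked by dofetilide plus 5 SD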;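 also: thallium influx through hERG after potassium depolarization seen as dye fluorescence rise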
Target sequence (Q12809 whole entry, looked up): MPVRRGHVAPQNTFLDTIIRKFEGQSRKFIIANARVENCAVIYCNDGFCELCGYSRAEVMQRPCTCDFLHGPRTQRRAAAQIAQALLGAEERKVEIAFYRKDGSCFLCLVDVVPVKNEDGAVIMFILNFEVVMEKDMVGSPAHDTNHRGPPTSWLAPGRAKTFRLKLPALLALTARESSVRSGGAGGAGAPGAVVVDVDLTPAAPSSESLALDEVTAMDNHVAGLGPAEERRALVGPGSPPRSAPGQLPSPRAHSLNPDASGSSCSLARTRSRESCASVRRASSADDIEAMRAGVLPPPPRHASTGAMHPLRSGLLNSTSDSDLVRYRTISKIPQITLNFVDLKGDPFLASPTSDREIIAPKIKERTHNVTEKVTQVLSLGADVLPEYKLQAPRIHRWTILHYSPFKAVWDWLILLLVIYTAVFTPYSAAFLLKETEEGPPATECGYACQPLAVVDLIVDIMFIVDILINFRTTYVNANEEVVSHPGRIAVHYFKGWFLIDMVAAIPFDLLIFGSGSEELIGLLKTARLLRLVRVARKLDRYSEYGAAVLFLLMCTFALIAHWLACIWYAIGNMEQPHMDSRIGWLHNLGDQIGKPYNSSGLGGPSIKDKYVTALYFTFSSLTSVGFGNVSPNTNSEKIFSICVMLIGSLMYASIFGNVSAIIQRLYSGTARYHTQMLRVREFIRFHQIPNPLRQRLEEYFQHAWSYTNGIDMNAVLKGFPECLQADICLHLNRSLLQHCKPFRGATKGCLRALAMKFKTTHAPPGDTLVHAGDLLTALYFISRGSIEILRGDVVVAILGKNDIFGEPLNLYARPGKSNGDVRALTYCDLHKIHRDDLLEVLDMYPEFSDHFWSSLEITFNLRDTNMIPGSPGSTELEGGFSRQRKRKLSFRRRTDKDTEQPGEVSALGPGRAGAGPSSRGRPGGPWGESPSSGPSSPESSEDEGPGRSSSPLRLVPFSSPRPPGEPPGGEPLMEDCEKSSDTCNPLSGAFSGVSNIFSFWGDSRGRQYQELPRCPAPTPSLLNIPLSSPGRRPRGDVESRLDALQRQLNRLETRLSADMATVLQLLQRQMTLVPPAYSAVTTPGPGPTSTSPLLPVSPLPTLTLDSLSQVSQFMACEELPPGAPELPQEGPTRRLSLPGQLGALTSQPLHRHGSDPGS
KCNQ1 act: potentiators or activators of KCNQ1 channel, primary screen, cell-based, thallium flux, high-throughput | CHO-K1 KCNQ1, thallium flux FluxOR fluorescence; active compounds read high | Potassium voltage-gated channel subfamily KQT member 1 (Homo sapiens), P51787 | hit rate 0.35% among 310,000 | B-score at 10 µM;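 active = fluorescence ratio B-score, a plate-corrected score, at least three library SD, with initial intensity B-score within 5 SD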
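System: CHO-K1 cells stably expressing KCNQ1 / Medium: assay buffer for compound exposure, DMSO matched across wells / Reagent: thallium- and potassium-containing depolarizing buffer / Compound: one concentration, matched DMSO / Incubation: 20 min compound pretreatment at room temperature / Measured by: kinetic FluxOR fluorescence, 10 s baseline plus 110 s post-stimulus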
KCNQ1 inh valid: KCNQ1 potassium channel inhibitors, confirmation, cell-based, Tl flux, duplicate. hit rate 93% among 1,600. AID 588353, 2011. KCNQ1 cell line, FluxOR thallium flux fluorescence. inhibition, % at 10 µM. shares compounds with KCNQ1 inh;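 active = primary screen active, with duplicate mean exceeding buffer control mean plus 3 SD of buffer wells, cut at about 28% in these data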
CHO Tl flux: thallium flux effects in parental CHO cells, counter-screen for KCNQ1 inhibitor project, cell-based, Tl flux; shares compounds with KCNQ1 inh; parental CHO-K1, FluxOR thallium flux fluorescence ratio; active compounds read low; zero means no signal rise above baseline; hit rate 21% among 1,600; fluorescence ratio (Tl flux) at 10 µM;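 active = mean of duplicate thallium-flux fluorescence ratios in parental host cells more than 5 SD below the buffer control mean, cut at about 0.38 in these data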;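 also: ratio is peak minus minimum fluorescence divided by baseline fluorescence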
KCNQ1 APC inh: KCNQ1 channel inhibitors, confirmation, orthogonal assay, cell-based, automated electrophysiology; shares compounds with KCNQ1 inh; KCNQ1-CHO cells, automated patch clamp current; calls only at 10 µM; hit rate 20% among 490;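 active = KCNQ1 current drop exceeding 3 SD of negative control wells, seen in both duplicate runs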;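 also: steady state current during a 2 s step from -80 to +40 mV; negative values mean current inhibition and positive values mean potentiation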
KCNQ2 spec: KCNQ2 channel inhibition, selectivity assay for KCNQ1 inhibitor project, cell-based; hit rate 71% among 1,600; shares compounds with KCNQ1 inh; KCNQ2 cells, FluxOR thallium flux fluorescence; inhibition, % at 10 µM;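 active = mean percent inhibition of the KCNQ2 thallium signal more than 5 SD above the buffer-only control wells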;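 also: KCNQ2 expressed in CHO cells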
KCNQ1-KCNE1 inh: KCNQ1/KCNE1 channel inhibition, selectivity assay for KCNQ1 inhibitor project, CHO-K1 cells, thallium flux, FluxOR; hit rate 77% among 1,600; inhibition, % at 10 µM; AID 652147, 2013; FluxOR thallium flux fluorescence; shares compounds with KCNQ1 inh;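 active = mean percent inhibition of duplicate wells above the buffer-only control mean plus 3 SD of those controls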
Large screens that a line does not name were inactive (follow-up assays come after a bar, where shown). A selection: hits, their analogues and other compounds. The true share with any hit is near 3.1%.

O=c1[nH]c(-c2ccc(Cl)cc2)nc(=S)[nH]1	none
CCc1ccc(NC(=O)C2C3CCC(O3)C2C(=O)O)cc1 (stereo unspecified)	none
O=[N+]([O-])c1ccc2nc(-c3ccccc3)[nH]c2c1	none
COC(=O)CCS(=O)(=O)c1nc(-c2ccccc2)cc(C(F)(F)F)n1	KCNQ1 inh 8 | KCNQ1 inh valid 26.5 | CHO Tl flux inactive | KCNQ2 spec 80.3% | KCNQ1-KCNE1 inh 61.5%
CC(C)(C)c1csc(NC(=O)Cc2ccc(S(=O)(=O)N3CCOCC3)s2)n1	KCNQ1 inh 9 | KCNQ1 inh valid 72 | CHO Tl flux inactive | KCNQ2 spec inactive | KCNQ1-KCNE1 inh 96%
CC(C)(O)C#Cc1ccc(CNC[C@H]2O[C@@H](n3cnc(C(N)=O)n3)[C@H](O)[C@@H]2O)s1	none (no result: KCNQ1 inh, KCNK9 block, hERG rescue, KCNQ1 act)
O=C(COC(=O)c1ccccc1O)NCc1ccc2c(c1)OCO2	none (no result: KCNQ1 inh, KCNK9 block, hERG rescue, KCNQ1 act)
O=S(=O)(Oc1ccc(C(=S)N2CCOCC2)cc1)c1ccc(Cl)cc1	KCNQ1 inh 8 | KCNQ1 inh valid 85.0 | CHO Tl flux inactive | KCNQ2 spec inactive | KCNQ1-KCNE1 inh 65.0%
O=C1CCCCC1C(Nc1ccc(Br)cc1)c1ccccc1 (stereo unspecified)	KCNQ1 inh 8, KCNK9 block -6.6 | KCNQ1 inh valid 126 | CHO Tl flux inactive | KCNQ1 APC inh active | KCNQ2 spec 89% | KCNQ1-KCNE1 inh 172%
Cc1nnc2n(-c3ccccc3)c(=O)c3c4c(sc3n12)COC(C(C)C)C4 (stereo unspecified)	none
CCCCNC(=S)Nc1cccc(S(=O)(=O)NC2=NCCC2)c1	none
CC(=O)NCCC1CCN(C(=O)C2CCC(=O)N(C3CCCC3)C2)CC1 (stereo unspecified)	none
CC(=O)c1cccc(S(=O)(=O)N2CCC(c3nc4ccccc4[nH]3)CC2)c1	none
OCCN1CCN(C(=S)NC2CCCC2)CC1	KCNQ1 inh 10 | KCNQ1 inh valid 83 | CHO Tl flux inactive | KCNQ2 spec inactive | KCNQ1-KCNE1 inh 110%
Cc1ccccc1C(=O)NCC(=O)N1CCN(C/C=C/c2ccccc2)CC1	none (no result: KCNQ1 inh, KCNK9 block, hERG rescue, KCNQ1 act)
CCOc1ccc(NC(=S)Nc2ccc3nsnc3c2)cc1	KCNQ1 inh 6 | KCNQ1 inh valid 82 | CHO Tl flux inactive | KCNQ2 spec 70% | KCNQ1-KCNE1 inh 48%
COc1ccc(CNC(=O)CCCN2C(=O)NC3(CCCC3)C2=O)cc1	none (no result: KCNQ1 inh, KCNK9 block, hERG rescue, KCNQ1 act)
C=CCNC(=O)/C(C#N)=C/c1c(C)nn(-c2ccccc2)c1Cl	none
CCCCOc1[nH]c2nc(-c3ccco3)n(Cc3ccco3)c(=N)c2c1C#N	KCNQ1 inh 14, KCNK9 block -7.2 | KCNQ1 inh valid 76 | CHO Tl flux inactive | KCNQ2 spec 78% | KCNQ1-KCNE1 inh 81%
CCCCNC(=S)NNC(=O)c1csc(C(C)C)c1	none
C=CCn1c(=O)[nH]c2nc3cc(N=CN(C)C)c(C)cc3nc2c1=O	KCNQ1 inh 8 | KCNQ1 inh valid 102 | CHO Tl flux 0.28 | KCNQ2 spec inactive | KCNQ1-KCNE1 inh 152%
CC(=O)c1cccc(NC(=O)c2ccc3c(c2)CCN3S(=O)(=O)c2ccccc2)c1	KCNQ1 inh 6 | KCNQ1 inh valid 65.0 | CHO Tl flux inactive | KCNQ2 spec inactive | KCNQ1-KCNE1 inh 78.5%
Cc1ccc(NC(=O)CCc2nc3ccccc3c(=O)[nH]2)cc1S(=O)(=O)N1CCOCC1	none
CCC(C)NC(=O)CCc1c(C)nc2nc(-c3cc(OC)cc(OC)c3)nn2c1C (stereo unspecified)	KCNQ1 inh 8 | KCNQ1 inh valid active | CHO Tl flux inactive | KCNQ1 APC inh inactive | KCNQ2 spec inactive | KCNQ1-KCNE1 inh inactive
CCOc1ccc(NC(=S)Nc2ccc(OC(F)(F)F)cc2)cc1	KCNQ1 inh 7 | KCNQ1 inh valid inactive | CHO Tl flux inactive | KCNQ2 spec inactive | KCNQ1-KCNE1 inh inactive
Cc1ccc2c(c1)N(C(=O)CCC(=O)NCc1ccccc1)CC(C)O2 (stereo unspecified)	none
CCCCC(=O)Nc1ccc(C(=O)Nc2ccc(S(=O)(=O)Nc3nccc(C)n3)cc2)cc1	none
COc1cccc(C(=O)Nc2ccc3[nH]ncc3c2)c1	none
Cc1ccc(NC(=S)NC2CCCCC2)cc1S(=O)(=O)N(C)C	KCNQ1 inh 7 | KCNQ1 inh valid 132 | CHO Tl flux inactive | KCNQ1 APC inh inactive | KCNQ2 spec 107% | KCNQ1-KCNE1 inh inactive
CN(C)CCNC(=O)c1ccc(Sc2ccc(Br)cc2)c([N+](=O)[O-])c1	KCNQ1 inh 15 | KCNQ1 inh valid inactive | CHO Tl flux inactive | KCNQ2 spec inactive | KCNQ1-KCNE1 inh inactive
CS(=O)(=O)N(CC(=O)O)c1ccc(C23CC4CC(CC(C4)C2)C3)cc1	none
CN1C2CCC1/C(=C/c1cccn1C)C(=O)/C2=C\c1cccn1C	KCNQ1 inh 17 | KCNQ1 inh valid active | CHO Tl flux 0.142 | KCNQ2 spec inactive | KCNQ1-KCNE1 inh inactive
O=C(NC1CCN(C(=O)Nc2ccccc2Cl)CC1)c1ccco1	none
O=C1CSC(c2cn(-c3ccccc3)nc2-c2ccccc2)N1Cc1ccco1 (stereo unspecified)	KCNQ1 inh 10 | KCNQ1 inh valid 134 | CHO Tl flux inactive | KCNQ1 APC inh inactive | KCNQ2 spec 108% | KCNQ1-KCNE1 inh 189%
COc1ccc(C(F)(F)F)cc1N/C=C\c1nnnn1-c1ccccc1	KCNQ1 inh 9 | KCNQ1 inh valid 98 | CHO Tl flux inactive | KCNQ1 APC inh inactive | KCNQ2 spec 64% | KCNQ1-KCNE1 inh 79%
NC(=O)C1Cc2ccccc2CN1C(=O)c1cc(C2CC2)nn1-c1ccccc1 (stereo unspecified)	none (no result: KCNQ1 inh, KCNK9 block, hERG rescue, KCNQ1 act)
